From ChEMBL document CHEMBL1240422, “Design, synthesis and biological evaluation of 3,5-diaryl-isoxazoline/isoxazole-pyrrolobenzodiazepine conjugates as potential anticancer agents” (2010)
The source made the active and inactive calls. The rule behind the calls is not given here.

Assays:
A-375 [1] = test: Cell cycle arrest in human A375 cells assessed as accumulation at S phase at 4 uM after 24 hrs using propidium iodide staining by FACS; assay type: functional
Summary of the method: (§1)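 Treated A375 cells (24 h) were harvested with trypsin-EDTA and fixed in ice-cold 70% ethanol (4 °C, 30 min). After a PBS wash, they were incubated with 1 mg/mL RNase A (37 °C, 30 min) and stained with propidium iodide solution containing trisodium citrate and Triton X-100. DNA content was measured by flow cytometry on 20,000 events. Controls were DMSO-treated.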

A-375 [2] = test: Induction of apoptosis in human A375 cells assessed as increase in cytochromeC protein level at 4 uM after 24 hrs by Western blotting; assay type: functional, cell-based
Summary of the method: (§2)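 A375 cells treated 24 h, then lysed in ice-cold RIPA buffer (1% NP-40, 0.5% deoxycholate, 0.1% SDS, protease inhibitors). Protein was quantified by Bradford, and 30 µg per lane run on 12% SDS-PAGE and transferred to PVDF. Blots were blocked 2 h at RT in TBST with 5% blocking powder, probed with primary antibody overnight at 4 °C, then HRP secondary (1:2000, 1 h RT), and read by chemiluminescence against β-actin loading control.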

A2780 = test: Anticancer activity against human A2780 cells after 48 hrs by SRB assay; assay type: functional; details: A2780, 48 h
Summary of the method: (§3)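 Grown in RPMI 1640 with 10% FBS and 2 mM L-glutamine at 37 °C, 5% CO2. Seeded at densities set by doubling time, then preincubated 24 h. Continuous 48 h drug exposure at four concentrations (0.1, 1, 10, 100), triplicate wells. Fixed with cold TCA (final 10%) at 4 °C, 60 min. Stained with 0.4% SRB in 1% acetic acid, eluted with 10 mM Tris base, read at 540/690 nm. Percent growth versus control wells.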

SiHa = test: Anticancer activity against human SiHa cells after 48 hrs by SRB assay; assay type: functional
Summary of the method: (§4)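 Cells grown in RPMI 1640 with 10% FBS and 2 mM L-glutamine, plated at densities set by doubling time, and preincubated 24 h at 37 °C, 5% CO2. Compounds were tested at four concentrations (0.1, 1, 10, 100) in triplicate wells with 48 h continuous exposure. Cells were fixed with cold TCA (10% final, 60 min, 4 °C) and stained with 0.4% SRB in 1% acetic acid (20 min, RT). Dye was eluted with 10 mM Trizma base and read at 540 nm (690 nm reference). Percent growth is relative to control wells, plate by plate.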

A-375 [3] = test: Induction of apoptosis in human A375 cells assessed as reduction in CDK2 protein level at 4 uM after 24 hrs by Western blotting; assay type: functional, cell-based
Summary of the method: (§5)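 A375 cells were treated for 24 h and lysed in ice-cold RIPA buffer (1% NP-40, 0.5% deoxycholate, 0.1% SDS, protease inhibitors). Protein was quantified by Bradford assay, and 30 µg/lane was run on 12% SDS-PAGE and transferred to PVDF. Membranes were blocked 2 h at RT in TBST with 5% blocker, incubated with primary antibody overnight at 4 °C, then with HRP secondary (1:2000, 1 h, RT). Detection was by chemiluminescence, with β-actin as loading control.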

A-375 [4] = test: Induction of apoptosis in human A375 cells assessed as increase in p53 protein level at 4 uM after 24 hrs by Western blotting; assay type: functional, cell-based; summary of the method: as §2
ZR-75-1 = test: Anticancer activity against human ZR-75-1 cells after 48 hrs by SRB assay; assay type: functional; details: ZR-75-1, 48 h; summary of the method: as §4
A-375 [5] = test: Induction of apoptosis in human A375 cells assessed as increase in PPAR protein level at 4 uM after 24 hrs by Western blotting; assay type: functional, cell-based; summary of the method: as §5
A-375 [6] = test: Cell cycle arrest in human A375 cells assessed as accumulation at G2/M phase at 4 uM after 24 hrs using propidium iodide staining by FACS; assay type: functional; summary of the method: as §1
A-375 [7] = test: Cell cycle arrest in human A375 cells assessed as accumulation at G0/G1 phase at 4 uM after 24 hrs using propidium iodide staining by FACS; assay type: functional; summary of the method: as §1
A-375 [8] = test: Induction of apoptosis in human A375 cells assessed as caspase3 activation at 4 uM after 24 hrs by fluorimetry; assay type: functional, cell-based
Summary of the method: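 Caspase-3 activity was measured by a fluorometric assay on lysates of treated and untreated A375 cells.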

KB = test: Anticancer activity against human KB cells after 48 hrs by SRB assay; assay type: functional; summary of the method: as §3
A-375 [9] = test: Cytotoxicity against human A375 cells at 4 uM after 24 hrs […]; assay type: functional, cell-based

Compound | Activity (A-375 [1]) [%] | Activity (A-375 [2]) | GI50 (A2780) [nM] | GI50 (SiHa) [nM] | Activity (A-375 [3]) | Activity (A-375 [4]) | GI50 (ZR-75-1) [nM] | Activity (A-375 [5]) | Activity (A-375 [6]) [%] | Activity (A-375 [7]) [%] | Activity (A-375 [8]) | GI50 (KB) [nM] | Activity (A-375 [9])
COc1cc(C2=NOC(c3cc(OC)c(OC)c(OC)c3)C2)ccc1OCCCOc1cc2c(cc1OC)C(=O)N1CCC[C@H]1C=N2 (stereo partly specified) | 1.1 | Active | < 100 | < 100 | Active | Active | < 100 | Active | 0.4 | 98.5 | Active | < 100 | –
COc1ccc(/C=C\c2cc(OC)c(OC)c(OC)c2)cc1O [COMBRETASTATIN A4] | 38.1 | – | – | – | – | – | – | – | 12.81 | 49.08 | – | – | Active
